Measurements from publication PMC3858399 (Journal of medicinal chemistry, 2013).
“Also recorded” adds a separate entry of the source. Where two headings read alike, the source gives them in different places.

What was measured:
[1] = system: mice with chronic constriction injury (CCI) of the sciatic nerve; details: cited from earlier work; for Reversal of neuropathic pain following CCI in mice: via an A3AR-mediated mechanism
[2] = system: A3AR−/− mice with CCI of the sciatic nerve; experiment: CCI model of neuropathic pain in A3AR knockout mice; type: in vivo, mouse; details: i.p. 3 µmol/kg, male A3AR knock-out mice
[3] = system: mice with chronic constriction injury (CCI) of the sciatic nerve; experiment: CCI model of neuropathic pain; type: in vivo, mouse; details: for Effect on Paw Withdrawal Thresholds (PWT) in contralateral paws: data not shown; for Time of maximal effect on mechano-allodynia: i.p. 3 µmol/kg on D7 after CCI; for Reversal of mechano-allodynia after CCI: i.p. 3 µmol/kg on day 7 (D7) after CCI, mouse
Method in brief: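 Male CD-1 mice (25–30 g), housed 4–5 per cage with a 12 h light/dark cycle. CCI of the left sciatic nerve (Bennett model) under isoflurane (3% induction, 2% maintenance in 100% O2); wound closed with a muscle suture and skin clip. Test compound or vehicle (5% DMSO in saline) given i.p. at 3 µmol/kg on D7, at peak mechano-allodynia. Experimenters blinded; mean ± SEM.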

mA3AR = target: T1, mA3AR (Mus musculus, UniProt Q61618); experiment: Radioligand binding at mA3AR
T1 sequence (Q61618 1-319): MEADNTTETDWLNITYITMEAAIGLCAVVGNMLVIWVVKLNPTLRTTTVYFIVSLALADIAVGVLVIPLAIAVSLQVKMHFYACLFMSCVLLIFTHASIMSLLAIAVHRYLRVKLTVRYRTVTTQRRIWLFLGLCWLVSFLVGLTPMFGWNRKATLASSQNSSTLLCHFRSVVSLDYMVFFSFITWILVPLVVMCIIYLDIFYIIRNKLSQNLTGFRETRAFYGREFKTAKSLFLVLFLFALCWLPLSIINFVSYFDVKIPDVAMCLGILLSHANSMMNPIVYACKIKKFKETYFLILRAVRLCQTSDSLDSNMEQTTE

hA3AR = target: T2, hA3AR (Homo sapiens, UniProt P0DMS8); experiment: Radioligand binding at hA3AR
T2 sequence (P0DMS8 1-318): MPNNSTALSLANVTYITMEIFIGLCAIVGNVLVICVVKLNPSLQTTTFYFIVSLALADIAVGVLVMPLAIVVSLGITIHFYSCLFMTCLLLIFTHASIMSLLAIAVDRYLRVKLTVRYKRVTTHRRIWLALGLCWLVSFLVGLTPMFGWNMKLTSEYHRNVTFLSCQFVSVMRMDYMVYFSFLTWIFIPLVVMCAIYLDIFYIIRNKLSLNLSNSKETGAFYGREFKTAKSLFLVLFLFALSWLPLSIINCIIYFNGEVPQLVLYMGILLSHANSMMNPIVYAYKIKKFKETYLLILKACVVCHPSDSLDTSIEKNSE

mA1AR = target: T3, mA1AR (Mus musculus, UniProt Q60612); type: cell-based; details: tested up to 10 µM
T3 sequence (Q60612 1-326): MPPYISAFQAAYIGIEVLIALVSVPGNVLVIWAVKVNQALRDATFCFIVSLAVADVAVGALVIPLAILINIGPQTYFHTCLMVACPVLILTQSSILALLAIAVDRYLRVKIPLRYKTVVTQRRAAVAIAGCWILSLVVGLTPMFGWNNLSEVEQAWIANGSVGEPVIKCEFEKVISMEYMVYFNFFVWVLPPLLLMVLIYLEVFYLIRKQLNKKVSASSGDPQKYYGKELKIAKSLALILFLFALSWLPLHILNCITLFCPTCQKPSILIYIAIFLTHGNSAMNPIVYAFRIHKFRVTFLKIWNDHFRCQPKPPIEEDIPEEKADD

Row | Compound | Effect on Paw Withdrawal Thresholds (PWT) in contralateral paws [1] | Reversal of neuropathic pain following CCI in mice [1] | Anti-allodynic effect in A3AR−/− mice [2] | Effect on Paw Withdrawal Thresholds (PWT) in contralateral paws [3] | Time of maximal effect on mechano-allodynia [3] [h] | Reversal of mechano-allodynia after CCI [3] | further results
1 | CNC(=O)[C@H]1O[C@@H](n2cnc3c(NCc4cccc(I)c4)ncnc32)[C@H](O)[C@@H]1O [1a, N^6-(3-iodobenzyl)adenosine-5'-N-methyluronamide] | lacked effect | reverse the development of neuropathic pain |  |  |  |  | 
2 | CNC(=O)[C@H]1O[C@@H](n2cnc3c(NCc4cccc(I)c4)nc(Cl)nc32)[C@H](O)[C@@H]1O [1b, 2-Chloro-N^6-(3-iodobenzyl)adenosine-5'-N-methyluronamide] | lacked effect | reverse the development of neuropathic pain |  |  |  |  | 
3 | CNC(=O)[C@@]12C[C@@H]1[C@@H](n1cnc3c(NCc4cccc(Cl)c4)nc(C#Cc4ccc(S(=O)(=O)O)cc4)nc31)[C@H](O)[C@@H]2O [Compound 6, 4-((6-(3-Chlorobenzylamino)-9-((1S,2R,3S,4R,5S)-3,4-dihydroxy-5-(methylcarbamoyl)bicyclo[3.1.0]hexan-2-yl)-9H-purin-2-yl)ethynyl)benzenesulfonic acid] |  |  | significantly but not completely abrogated; also recorded: retained the ability to produce a small protective effect | lacked effect | ≤ 1 | reversed mechano-allodynia | 
4 | CNC(=O)[C@@]12C[C@@H]1[C@@H](n1cnc3c(NCc4cccc(Cl)c4)nc(C#Cc4cccc(S(=O)(=O)O)c4)nc31)[C@H](O)[C@@H]2O [Compound 7, 3-((6-(3-Chlorobenzylamino)-9-((1S,2R,3S,4R,5S)-3,4-dihydroxy-5-(methylcarbamoyl)bicyclo[3.1.0]hexan-2-yl)-9H-purin-2-yl)ethynyl)benzenesulfonic acid] |  |  | completely lost; also recorded: completely eliminated | lacked effect | ≤ 1 | reversed mechano-allodynia | A3AR selectivity in comparison to the A1AR and A2AAR (mA3AR): > 1000 fold; A3AR selectivity in comparison to the A1AR and A2AAR (hA3AR): > 10,000 fold; Functional activity at the mA1AR (mA1AR): completely inactive up to 10 µM
5 | CCCOC(=O)c1c(-c2ccccc2)nc(CC)c(C(=O)SCC)c1CCC [compound 45, 5-propyl-2-ethyl-4-propyl-3-(ethylsulfanylcarbonyl)-6-phenylpyridine-5-carboxylate, reference compound] |  |  |  |  |  |  | Effect of antagonist on the anti-allodynic actions of systemic agonist 7 ([3]; 45 intrathecal 3 nmol, 7 at 3 µmol/kg): had no effect; also recorded: did not block the effects of systemic 7; Blocking of the anti-allodynic effects of A3AR agonist 1a ([1]; antagonist administered systemically, identical CCI model): completely effective
